In publication PMC10753549 (ACS Omega, 2023):
Where a name gives a salt, the structure may show the parent alone. One block for each compound: values may come before it.

How the values were obtained:
NS2B-NS3 protease = details: NS2B-NS3 inhibitors; cited from earlier work
Zika virus strain MR766 = test: Anti-ZIKV viral immunofluorescence assay in Vero cells; type: cell-based, Zika virus (MR766 Africa lineage)
How it was run: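 Vero cells kept in DMEM with 10% FBS, 1% penicillin/streptomycin and 2 mM L-glutamine. They were pretreated with test compound at ten concentrations, then infected with MR766 virus stock grown in C6/36 mosquito cells (5 μL inoculum per well). After 24 h the cells were fixed in 4% paraformaldehyde and read by immunofluorescence. Mycophenolic acid was the positive control. EC50 came from 10-point dose–response curves in triplicate. CC50 was measured in uninfected Vero cells, and SI = CC50/EC50.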

[1] = Cytotoxicity assay on Vero cells; type: cell-based; details: African green monkey, virus-uninfected Vero cells, CC50 (50% cytotoxic concentration), 10-point dose–response curves in triplicate
How it was run: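 Vero cells were grown in DMEM with 10% FBS, 1% penicillin/streptomycin and 2 mM L-glutamine. Virus-uninfected cells were exposed to test compound at ten concentrations. CC50 was calculated from the 10-point dose–response curves, run in triplicate.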

ZIKV NS3 protease = details: read-out: IC50 (viral protease); ref Pathak et al. (2020) [49]; cited from earlier work
[2] = test system: brine shrimp (Artemia salina); test: Brine shrimp lethality bioassay
ZIKV = details: read-out: EC50 (anti-ZIKV); in vitro assays; ref Pathak et al. (2020) [49]; cited from earlier work

Compound: CO[C@@H]1[C@@H](OC(N)=O)[C@@H](O)[C@H](Oc2ccc3c(O)c(NC(=O)c4ccc(O)c(CC=C(C)C)c4)c(=O)oc3c2C)OC1(C)C [novobiocin]
IC50 (NS2B-NS3 protease): 14.2 µM

Compound: CC(C)C[C@H]1C(=O)N2CCC[C@H]2[C@]2(O)O[C@](NC(=O)[C@@H]3C=C4c5cccc6[nH]c(Br)c(c56)C[C@H]4N(C)C3)(C(C)C)C(=O)N12 [bromocriptine]
IC50 (NS2B-NS3 protease): 21.6 µM

Compound: Oc1cccc(-c2c3nc(c(-c4cccc(O)c4)c4ccc([nH]4)c(-c4cccc(O)c4)c4nc(c(-c5cccc(O)c5)c5ccc2[nH]5)CC4)C=C3)c1 [temoporfin]
IC50 (NS2B-NS3 protease): 1.1 µM

EC50 (Zika virus strain MR766; Zika virus, Vero, 24 h, read-out: EC50 (median effective concentration)): 0.94 µM
Compound: COc1c(C)c2c(c(O)c1C/C=C(\C)CCC(=O)O)C(=O)OC2 [MPA, mycophenolic acid]
SI: Selectivity index (CC50/EC50) (Zika virus strain MR766; ZIKV MR766 / Vero cells): >1063
CC50 [1]: > 1000 µM

Compound: COc1ccc2c(O[C@@H]3C[C@H]4C(=O)N[C@]5(C(=O)NS(=O)(=O)C6CC6)C[C@H]5/C=C\CCCCN(C)C(=O)[C@@H]4C3)cc(-c3nc(C(C)C)cs3)nc2c1C [simeprevir]
IC50 (ZIKV NS3 protease): 2.6 µM

Compound: CN1[C@@H]2CC[C@H]1C[C@@H](OC(=O)C(CO)c1ccccc1)C2 (stereo partly shown) [Atropine SO4, Atropine sulfate monohydrate]
nauplii mortality ([2]; after 24 h): below 20%

Compound: C=C[C@@H]1C[C@]1(NC(=O)[C@@H]1C[C@@H](Oc2ncc(OC)c3ccc(Cl)cc23)CN1C(=O)[C@@H](NC(=O)OC(C)(C)C)C(C)(C)C)C(=O)NS(=O)(=O)C1CC1 [asunaprevir]
EC50 (ZIKV): 4.7 µM
IC50 (ZIKV NS3 protease): 6 µM

Compound: erythrosine B
IC50 (NS2B-NS3 protease): 1.7 µM

Compound: COc1ccc2cc3[n+](cc2c1OC)CCc1cc2c(cc1-3)OCO2 [Berberine chloride, berberine chloride]
nauplii mortality ([2]; at 125 μg/mL, 24 h): all the nauplii were dead
LD50 (median lethal dose) ([2]; brine shrimp nauplii, 24 h, probit analysis of 6-point dose (16–500 μg/mL)): 27.0 µg/mL
